Dyrk1A ADPGlo: rat Dyrk1A kinase inhibitors, primary screen, biochemical, single point, plate reader | ADP-Glo luminescence, NFATc1 peptide | inhibition, % at 12.5 µM | hit rate 0.43% among 310,000 | AID 504441, 2011; in the data active means inhibition above about 50%;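 further: plate controls were vehicle with enzyme for no effect and no enzyme for full effect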
STK33 kinase inh: inhibitors of purified STK33 kinase, primary screen, biochemical, ADP-Glo luminescence, homogeneous, cell-free; hit rate 0.073% among 320,000; Serine/threonine-protein kinase 33 (Homo sapiens), Q9BYT3; AID 2661, 2010; MBP phosphorylation; inhibition, % at 10 µM;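 active means inhibition at or above 25%, using the most active replicate where run in duplicate; inactive means inhibition below 25%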
Rin1-Abl PPI inh: inhibitors of Rin1-Abl protein binding, primary screen, biochemical, TR-FRET; Tyrosine-protein kinase ABL1 (Homo sapiens) + Ras and Rab interactor 1 (Homo sapiens), …; inhibition, % at 7.35 µM; hit rate 0.4% among 360,000; in the data active means inhibition above about 5%, passing the limit was not always enough
GSK3A inh: blockers of GSK3A enzyme activity – biochemical, luminescence, cell-free homogeneous, HTS, primary screen; GSK-3 alpha kinase, ADP-Glo luminescence, 60 min; inhibition, % at 10 µM; hit rate 0.1% among 320,000; AID 2650, 2010;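 active means more than half of replicates show inhibition above 20%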;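 further: GST-tagged GSK-3 alpha with peptide substrate and 25 µM ATP; 0% = DMSO neutral wells and 100% = GW8510 positive control wells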
Target sequence (P49840 whole entry, looked up): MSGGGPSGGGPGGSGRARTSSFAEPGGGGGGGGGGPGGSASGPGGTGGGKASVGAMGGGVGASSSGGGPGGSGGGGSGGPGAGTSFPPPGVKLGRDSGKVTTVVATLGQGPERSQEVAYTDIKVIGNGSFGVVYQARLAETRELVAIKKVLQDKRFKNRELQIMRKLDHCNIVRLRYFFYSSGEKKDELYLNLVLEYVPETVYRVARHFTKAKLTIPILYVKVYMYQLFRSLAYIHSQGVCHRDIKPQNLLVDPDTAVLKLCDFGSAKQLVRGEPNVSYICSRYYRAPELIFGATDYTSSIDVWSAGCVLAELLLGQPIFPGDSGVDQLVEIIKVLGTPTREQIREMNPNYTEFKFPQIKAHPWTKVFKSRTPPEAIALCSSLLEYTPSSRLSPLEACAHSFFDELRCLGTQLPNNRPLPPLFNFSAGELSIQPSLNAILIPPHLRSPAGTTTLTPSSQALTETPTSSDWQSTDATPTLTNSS
GSK3B inh: human GSK3beta kinase inhibitors, primary screen, biochemical, cell-free homogeneous, HTS; activity score (negative = inhibition), % at 10 µM; Glycogen synthase kinase-3 beta (Homo sapiens), P49841; hit rate 0.038% among 300,000; GST-GSK3beta kinase, ADP-Glo luminescence, 60 min; stronger effect = lower value;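 active means more than half of replicate wells score below -50%, meaning over 50% inhibition versus plate controls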;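 further: 0% = median DMSO wells and -100% = median GW8510 positive control wells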
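Test system: GST-fused GSK3beta enzyme, cell-free | Quantity: 1.6 ng GST-GSK3beta enzyme per well | Reagent: 25 µM ATP with peptide substrate | Schedule: 60 min enzyme reaction, room temperature | Signal: Luminescent ADP-Glo measurement of ADP formed | Read-out basis: Score relative to plate controls | Control set: DMSO and 20 µM GW8510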
Arrestin-AP2 inh: inhibitors of beta-arrestin/AP2 binding, primary screen, biochemical, GPCR trafficking, flow cytometry; inhibition, % at 10 µM; FITC-arrestin peptide / GST-AP2 beads; AP2 beta2 appendage carries R879A mutation; beta-arrestin 1 C-terminal peptide binding to AP2 beta2-adaptin appendage (human); hit rate 0.31% among 340,000;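 active means inhibition above a set limit, near 3 SD of compounds lacking own fluorescence, cut at about 54% in these data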;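 further: plate controls were DMSO wells for no effect and 5 µM unlabelled arrestin peptide for full effect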
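System: GST-AP2 R879A glutathione beads. Medium: PBS with 0.05% Tween 20 and 0.1% BSA. Also added: FITC-arrestin peptide, 50 nM. Incubation: 12 min plus 1 h, RT. Measured by: high-throughput flow cytometry of beads, ex 488, em 535 nm. Evaluation: percent drop in bead-associated FITC signal.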
ADP-Glo artifact: ADP-Glo luciferase interference without Dyrk1A, dose response, artefact control for Dyrk1A inhibitor project, biochemical, luminescence, cherry-pick, set 02. shares compounds with Dyrk1A ADPGlo. ADP-Glo luciferase artifact assay, no Dyrk1A. 1,300 tested, under 10 active. AC50, µM (highest dose often 12 µM), without a hit: at the top dose activity change, negative = inhibition. AID 588348, 2011;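 active means fitted half-maximal dose AC50 no more than ten times the top valid tested dose, with luminescence dropping as dose rises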
* hit, by the source's call; / = no result shown; ! = not active in a repeat. Compounds with a hit are over-represented: about 0.99% of the library has one in this group of screens.

SMILES	Dyrk1A ADPGlo	STK33 kinase inh	Rin1-Abl PPI inh	GSK3A inh	GSK3B inh	Arrestin-AP2 inh	ADP-Glo artifact
C/C=C/c1ccc(OCC(=O)OCC2=C(C(=O)OCC)C(C)NC(=O)N2)c(OC)c1 (configuration not stated)	-1	0	2	-4	2	8	/
CCCCN(C)C(=O)c1ccc(Nc2nc(C(N)CCc3ccccc3)cs2)nc1 (configuration not stated)	/	/	3	/	/	/	/
c1ccc2c(-c3nc(C4CCCCC4)no3)cc(-c3ccncc3)nc2c1	72*	0	2	-1	0	32	8%
CN1CCc2c(sc3nc(NN)n(-c4ccc(Cl)cc4)c(=O)c23)C1	63*	1	4	2	0	4	6%
CC1CCc2nc(NC(=O)c3ccco3)sc2C1 (configuration not stated)	27	3	3	-1	0	25	/
O=C(Nc1ccc(F)cc1F)c1csc(-c2ccncc2)n1	52*	1	-4	2	-3	-9	7%
CC(=O)N(/N=C1\Sc2ccccc2C1=O)c1cccc(C)c1	50*	1	-4	1	-1	1	7%
COc1cccc(C(=O)Nc2ccc3c(c2)n(C)c(=O)n3C)c1	4	-3	-6	0	5	3	/
c1cncc(-c2csc(-c3cccnc3)n2)c1	86*	8	-1	1	-2	-7	9%
CC(Cn1cncn1)C(=O)N1CCN(S(=O)(=O)c2ccccc2)CC1 (configuration not stated)	-4	0	6	-3	/	-5	/
Cc1cc(NC(=O)CC#N)n(-c2nc3ccccc3[nH]2)n1	-6	0	2	0	-5	10	/
Cc1ccsc1/C=N/Nc1ncnc2nc[nH]c12	54*	9	-5	46	-26	-4	2%
O=C(NC1CCCCC1)c1ccc(CS(=O)Cc2ccccc2Cl)o1 (configuration not stated)	-2	0	2	0	0	3	/
O=C1NC(=O)/C(=C\c2ccc(Oc3cnccn3)cc2)S1	59*	2	1	0	4	6	10%
Cc1ccccc1NC1=C/C(=N\S(=O)(=O)c2ccc(C(=O)O)cc2)c2ccccc2C1=O	62*	5	-2	22	-13	17	6%
Cc1cc(C)nc(NC(=O)c2c(-c3c(Cl)cccc3Cl)noc2C)n1	5	1	-2	-2	1	14	/
CCOC(=O)C1CCN(C(=O)c2cc3cc(C)ccc3[nH]2)CC1	/	-2	3	-6	1	9	/
O=C1C=CC(O)(c2cc(=O)c3c(O)cc(O)cc3o2)C=C1	51*	38*	5	26	-1	9	8%
O=C(NCc1cccnc1)Nc1ccc(Cl)cc1	1	-1	3	0	2	27	/
COc1ccc(CCNC(=O)C(=O)NCC2CCCN2S(=O)(=O)c2ccccc2)cc1OC (configuration not stated)	-7	4	2	3	-1	-4	/
CC1(C)Nc2ccc(O)cc2-c2c1ssc2=S	52*	1	-10	36	-37	-3	9%
Cc1cccc(Nc2cc(C)c3c(O)cccc3n2)c1C	68*	0	-7	2	-1	-1	7%
CC(=O)c1ccc(N2CCN(c3ncccn3)CC2)cc1	-1	0	0	-2	-1	-1	/
Cc1cc2c(ccc3[nH]onc32)n1	51*	2	-1	3	-6	21	8%
COc1ccc(NC(=O)C(=O)NCCC2CCCCN2S(=O)(=O)c2ccccc2)cc1 (configuration not stated)	1	0	1	-1	-1	19	/
SMILES	Dyrk1A ADPGlo	STK33 kinase inh	Rin1-Abl PPI inh	GSK3A inh	GSK3B inh	Arrestin-AP2 inh	ADP-Glo artifact
Cc1ccc(Nc2nc(N)c([N+](=O)[O-])c(NCCO)n2)cc1C	7	2	-2	42	-11	2	/
COC(=O)C1CCN(C(=O)COc2ccc(S(=O)(=O)N3CCOCC3)cc2Cl)CC1	-3	-1	3	0	/	31	/
Nc1[nH]n2c(=O)cc(-c3ccccc3)nc2c1N=Nc1ccc(S(N)(=O)=O)cc1	64*	0	-2	3	-1	13	7%
Cc1ccc(C(=O)c2coc3ccc(OCC(=O)O)cc23)cc1	70*	3	-1	89*	-72*	-6	10%
Cc1cccc(-n2c(-c3ccccc3)c[nH]c2=S)c1C	-1	0	6	1	-2	-3	/
Cc1ccc(NC(=O)Cn2c(=O)cnc3ccccc32)cc1S(=O)(=O)N1CCOCC1	/	-1	-1	1	/	-9	/
c1ccc(Cc2nnc3sc(-c4ccc5c(c4)OCCO5)nn23)cc1	80*	0	-2	8	2	4	9%
CCOC(=O)C(=O)Nc1nnc(Cc2ccc(OC)c(OC)c2)s1	1	0	1	-2	2	-6	/
Cc1cccc(C)c1NC(=O)C1NC(=O)CC1c1ccccc1 (configuration not stated)	9	-1	-2	/	-2	13	/
CCOc1ccc(N(C)c2ccc(/C=C3/SC(=S)NC3=O)cc2)cc1	-6	-1	-1	1	-1	36	/
CCc1ccccc1NC(=O)C1CCCN(S(=O)(=O)c2ccc3c(c2)CC(C)N3C(C)=O)C1 (configuration not stated)	56*	0	-1	0	-5	17	8%
Nc1ccc(C(=O)Nc2nc3ccccc3s2)cc1	56*	-1	2	-2	0	12	6%
COC(=O)c1ccccc1NC(=O)Nc1cnccn1	-1	0	0	0	-2	7	/
Cc1ccc2nc(Nc3ccc(C)c(C)c3)c3nncn3c2c1	0	-2	0	-2	1	-19	/
NC(=O)c1ncn([C@@H]2O[C@H](CNC(=O)[C@H](N)CSCc3ccccc3)[C@@H](O)[C@H]2O)n1	/	/	1	/	/	3	/
CCN(CC)Cc1cc2[nH]c3c4ccc(Cl)cc4ncc3c2cc1OC	/	/	1	/	-52*	-5	/

Screening results (PubChem BioAssay)
